Shown are actives, neighbours in structure and some others; about 1.1% of the full set was active somewhere.
LYPLA2 counter: LYPLA2 inhibitors, primary screen, counter-screen for PME1 inhibitor project, biochemical, fluorescence polarization, FP-Rh probe ABPP; actives 0.38% (n = 320,000); AID 2177, 2009; Acyl-protein thioesterase 2 (Homo sapiens), O95372; inhibition, % at 5.9 µM; recombinant LYPLA2;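 active = inhibition above the screen-wide mean plus 3 SD, limit set per campaign, cut at about 26% in these data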
Target sequence (O95372 whole entry, looked up): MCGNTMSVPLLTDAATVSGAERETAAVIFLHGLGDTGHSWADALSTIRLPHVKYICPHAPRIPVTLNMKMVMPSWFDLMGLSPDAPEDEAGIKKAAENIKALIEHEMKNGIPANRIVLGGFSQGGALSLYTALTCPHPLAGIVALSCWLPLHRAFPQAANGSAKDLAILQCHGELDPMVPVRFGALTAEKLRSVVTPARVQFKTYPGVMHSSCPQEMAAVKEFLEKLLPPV
PREPL inhibitor: PREPL enzyme inhibitors, primary screen, biochemical, fluorescence polarization. Prolyl endopeptidase-like (Homo sapiens), Q4J6C6. recombinant PREPL, fluorescence polarization activity-based probe. inhibition, % at 5.96 µM. actives 0.68% (n = 320,000). AID 2751, 2010; in the data active = inhibition above about 43%
procasp3 activ: activators of human procaspase-3 D3A mutant, primary screen, biochemical, absorbance, PC-3 D3A mutant, single concentration. Caspase-3 (Homo sapiens), P42574. actives 0.11% (n = 330,000). AID 463141, 2010. recombinant procaspase-3 D3A, Ac-DEVD-pNA absorbance 405 nm. activation, % at 8.5 µM;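 active = activation above the mean of all tested compounds plus 3 SD, cut at about 21% in these data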
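Test system: Procaspase-3 D3A mutant, all three cleavage aspartates alanine | Dosing: Single dose, 8.5 µM nominal compound, 0.8% DMSO | Schedule: 1 h preincubation, 2 h reaction | Technique: 405 nm absorbance of p-nitroaniline, reads at 0 and 120 min | Repeats: One well per compound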
LYPLA1 counter: LYPLA1 inhibitors, primary screen, counter-screen for PME1 inhibitor project, biochemical, fluorescence polarization, FP-Rh probe ABPP | Acyl-protein thioesterase 1 (Homo sapiens), O75608 | recombinant LYPLA1 | inhibition, % at 5.9 µM | actives 0.16% (n = 320,000) | AID 2174, 2009;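 active = inhibition above the mean of all tested compounds plus 3 SD, set per campaign, cut at about 14% in these data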;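 note: inhibitors block serine hydrolase probe labeling of LYPLA1 so polarization falls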
Target sequence (O75608 whole entry, looked up): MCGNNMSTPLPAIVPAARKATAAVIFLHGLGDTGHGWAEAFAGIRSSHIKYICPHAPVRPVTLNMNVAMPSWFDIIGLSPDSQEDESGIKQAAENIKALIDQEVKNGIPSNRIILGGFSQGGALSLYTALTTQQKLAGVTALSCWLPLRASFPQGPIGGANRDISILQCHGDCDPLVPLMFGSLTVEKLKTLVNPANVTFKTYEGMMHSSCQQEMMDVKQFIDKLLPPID
proCasp7 act: procaspase-7 activators, primary screen, counter-screen for procaspase-3 activator project, biochemical, absorbance, HTS, human; activation, % at 8.5 µM; recombinant procaspase-7, Ac-DEVD-pNA absorbance 405 nm; D23A/D198A/D206A triple mutant, cannot self-cleave; scale: DMSO 0, 5 µM enzyme 100; Caspase-7 (Homo sapiens), P55210; actives 0.093% (n = 330,000); AID 463210, 2010;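 active = percent activation above the screen-wide mean plus 3 SD, cut at about 25% in these data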
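Material: Procaspase-7 triple mutant (PC-7 D3A) | Quantity: 2 µM procaspase-7 mutant as dispensed | Reagent: DEVD-pNA substrate | Times: 1 h preincubation, 2 h reaction | Technique: 405 nm absorbance of p-nitroaniline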
LYPLA2 conf: LYPLA2 inhibitors, retest, confirmation, counter-screen for PME1 inhibitor project, biochemical, fluorescence polarization, FP-Rh probe ABPP. shares compounds with LYPLA2 counter. recombinant LYPLA2. inhibition, % at 5.9 µM. actives 72% (n = 1,100);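 active = mean inhibition across replicates above the hit cutoff set in the primary screen, cut at about 26% in these data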;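 note: blocked labeling of the enzyme by serine hydrolase FP-Rh probe lowers polarization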
Of the large screens only hits and unclear results are named; the others gave an inactive call (follow-up assays come after a bar, where shown).

CC(C)(C)c1ccc(C(=O)COC(=O)CN2C(=O)NC3(CCCC3)C2=O)cc1	none
O=C(NCc1cccnc1)c1ccc(NC(=O)c2ccc([N+](=O)[O-])cc2)cc1	LYPLA2 counter 37 | LYPLA2 conf 30
COc1cccc(CNC(=O)C2CCC(CNS(=O)(=O)c3cccc4nsnc34)CC2)c1 (stereo not drawn)	LYPLA2 counter 26 | LYPLA2 conf 46
Cc1ccc(C(CNC(=O)C(=O)Nc2ccc3c(c2)OCCO3)N2CCN(C)CC2)cc1 (stereo not drawn)	LYPLA2 counter 44 | LYPLA2 conf inactive
Cc1ccc(NC2=C(Cl)C(=O)OC2OC(=O)c2ccc(C)cc2)cc1 (stereo not drawn)	LYPLA2 counter 30 | LYPLA2 conf 38
CC(/C=N/NC(=O)CSc1ccccn1)=C\c1ccc(C(C)C)cc1	none
Cc1ccccc1NC(=O)Cn1c([N+](=O)[O-])cnc1C	none
COc1ccc(CCNC(=S)N2CCC(C(=O)c3ccc(F)cc3)CC2)cc1OC	LYPLA2 counter 27 | LYPLA2 conf 31
CC1(C)C[C@@H]1C(=O)N/C(=C\CCCCSC[C@H](N)C(=O)O)C(=O)O	none
O=C(NC(=S)NCc1cccnc1)c1ccc([N+](=O)[O-])cc1	none
COC(=O)C1CCN(c2ccc([N+](=O)[O-])cc2)CC1	none
O=C(Cn1cnc2ccccc2c1=O)c1ccc(Br)cc1	LYPLA2 counter 29 | LYPLA2 conf 42
C[C@H]1c2cccc(O)c2C(O)=C2C(=O)[C@]3(O)C(O)=C(C(N)=O)C(=O)[C@@H](N(C)C)C3[C@@H](O)C21 (stereo partly drawn)	none
O=C(Nc1ccncc1)c1cc(S(=O)(=O)N2CCOCC2)ccc1Cl	none
O=C(CCNS(=O)(=O)c1cccs1)N1CCN(c2cccc(C(F)(F)F)c2)CC1	LYPLA2 counter 37 | LYPLA2 conf 28
CCOc1ccc(C(=O)Cn2cnc3ccccc3c2=O)cc1	LYPLA2 counter 34 | LYPLA2 conf inactive
O=[N+]([O-])c1ccc(OCCN2CCNCC2)cc1	LYPLA2 counter 29 | LYPLA2 conf 26
COc1cccc(NC(=O)Nc2cc(C(=O)NCC3CCCO3)ccc2N2CC3CC(C2)c2cccc(=O)n2C3)c1 (stereo not drawn)	none
O=C(Cn1cnc2ccccc2c1=O)c1ccccc1	none
O=C(Nc1cccc(Oc2ccc(C(=O)O)c(C(=O)O)c2)c1)c1ccc(-c2ccccc2)cc1	LYPLA2 counter 54 | LYPLA2 conf 40
CC(C)(C)C(=O)Nc1ccc(C(=O)Nc2cc(NC(=O)c3ccc(NC(=O)C(C)(C)C)cc3)cc(C(=O)O)c2)cc1	none
CCN(CC)S(=O)(=O)c1cc(NC(=O)CNc2cccc(S(=O)(=O)N3CCCC3)c2)ccc1C	none
CCOc1cc(CN2CCN(c3cccc(C(F)(F)F)c3)CC2)ccc1O	LYPLA2 counter 28 | LYPLA2 conf 29
NS(=O)(=O)c1ccc(N/N=C/c2ccc(C(=O)O)cc2)c([N+](=O)[O-])c1	none
O=C(CN1C(=O)COc2ccc(S(=O)(=O)N3CCCC3)cc21)Nc1cccc(F)c1	LYPLA2 counter 41 | LYPLA2 conf 47
COc1cc(NC(=O)CN2C(=O)CSc3ccc(S(=O)(=O)N4CCCC4)cc32)cc(OC)c1	LYPLA2 counter 28 | LYPLA2 conf inactive
COc1cc2c(cc1OC)C(C(=O)Nc1ccc(F)c(Cl)c1)CC(=O)N2 (stereo not drawn)	none
Cc1cccc(NC(=O)c2c(O)c3ccccc3n(C)c2=O)c1	none
CCCCn1c(-c2ccc(F)c(F)c2)nc2cc3[nH]c(=O)c(C(C)C)nc3cc21	none
COc1ccc(S(=O)(=O)N2CCCC2C(=O)n2nc(C)cc2C)cc1 (stereo not drawn)	none
